Here are results for three compounds from paper PMC4443282 (Molecules and Cells, 2015).

Structures are written as SMILES. Positions count from the first letter of the chain named.

The test system of one data set is wild-type KSI. The data set can be described thus: Kinetic parameters kcat and KM for steroid substrate. As to conditions: relative to wild type. It counts as biochemical, Pseudomonas putida.
In data set [1] the test system is Y30F KSI. The data set is described as above. It counts as biochemical, Pseudomonas putida. Particulars: relative to wild type.
Data set [2] concerns Y55F KSI. Described as above. As to conditions: relative to wild type. It counts as biochemical, Pseudomonas putida.
For the next data set, the target named is T1, Y115F KSI (Pseudomonas putida, UniProt P07445, Y119F).
T1 sequence (P07445 1-131 Y119F): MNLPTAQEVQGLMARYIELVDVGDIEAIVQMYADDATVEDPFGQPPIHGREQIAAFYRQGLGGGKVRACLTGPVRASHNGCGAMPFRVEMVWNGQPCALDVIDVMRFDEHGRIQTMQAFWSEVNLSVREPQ
The data set is described as above. It counts as biochemical.

For another data set, the system named is Y30F/Y55F KSI. The description is as above. It counts as biochemical, Pseudomonas putida. As to conditions: relative to wild type.
For another data set, the target named is T2, Y30F/Y55F/Y115F KSI (Pseudomonas putida, UniProt P07445, Y119F/Y32F/Y57F).
T2 sequence (P07445 1-131 Y32F/Y57F/Y119F): T1 sequence (P07445 1-131 Y119F) with Y32F, Y57F
The description is as above. It counts as biochemical.

The subject of data set [3] is Y30F KSI. As to conditions: ref Kim et al., 2000; cited from earlier work.
Data set [4] relates to Y55F KSI. Particulars: ref Kim et al., 2000; cited from earlier work.
For data set [5] the following is noted: in solution; ref Ha et al., 2000; cited from earlier work.
In another data set the target is T3, D38N KSI (Pseudomonas putida, UniProt P07445, D40N).
T3 sequence (P07445 1-131 D40N): T1 sequence (P07445 1-131 Y119F) with D40N, F119Y
The data set can be described thus: KD by quenching of intrinsic tryptophan fluorescence of KSI. It counts as binding. In a few lines:
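Mutant KSI was expressed in E. coli BL21(DE3) and purified to a single SDS-PAGE band. Steroid ligand in DMSO was titrated successively into KSI in 10 mM potassium phosphate with 10% DMSO. Intrinsic fluorescence was read at ex 295/em 315 nm and corrected for dilution. KD was fitted to a binding equation using total steroid and KSI concentrations. Mean ± SD of three independent experiments.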

Data set [6] deals with Y30F/Y55F/Y115F/D38N KSI. The data set can be described thus: KD by quenching of intrinsic tryptophan fluorescence of KSI. As to conditions: relative to D38N KSI. It counts as binding, Pseudomonas putida.
A further data set deals with T4, Y30F/D38N KSI (Pseudomonas putida, UniProt P07445, D40N/Y32F).
T4 sequence (P07445 1-131 Y32F/D40N): T1 sequence (P07445 1-131 Y119F) with Y32F, D40N, F119Y
The data set is described as above. It counts as binding.

The next data set addresses T5, Y55F/D38N KSI (Pseudomonas putida, UniProt P07445, D40N/Y57F).
T5 sequence (P07445 1-131 D40N/Y57F): T1 sequence (P07445 1-131 Y119F) with D40N, Y57F, F119Y
The data set is described as above. It counts as binding.

In another data set the target is T6, Y115F/D38N KSI (Pseudomonas putida, UniProt P07445, D40N/Y119F).
T6 sequence (P07445 1-131 D40N/Y119F): T1 sequence (P07445 1-131 Y119F) with D40N
The description is as above. It counts as binding.

Another data set has as its target T7, Y30F/Y55F/D38N KSI (Pseudomonas putida, UniProt P07445, D40N/Y32F/Y57F).
T7 sequence (P07445 1-131 Y32F/D40N/Y57F): T1 sequence (P07445 1-131 Y119F) with Y32F, D40N, Y57F, F119Y
The description is as above. It counts as binding.

Data set [7] addresses T8, Y30F/Y55F/Y115F/D38N KSI (Pseudomonas putida, UniProt P07445, D40N/Y119F/Y32F/Y57F).
T8 sequence (P07445 1-131 Y32F/D40N/Y57F/Y119F): T1 sequence (P07445 1-131 Y119F) with Y32F, D40N, Y57F
Described as above. It counts as binding.

Where [8] appears, read: 34 mM potassium phosphate, pH 7.0, 2.5 mM EDTA, 3.3 % methanol, 298 K.

On to `C[C@]12CCC(=O)CC1=CC[C@@H]1[C@@H]2CC[C@]2(C)C(=O)CC[C@@H]12` [5-AND, 5-androstene-3,17-dione], for which the Relative kcat in the data set with wild-type KSI is reported as 1; in the data set on Y30F KSI [1], 0.84; with Y55F KSI [2], 0.17; on Y115F KSI (relative to wild type), 0.68; in the data set on Y30F/Y55F KSI it was 0.50; at Y30F/Y55F/Y115F KSI (relative to wild type), 0.57. In addition, the Michaelis-Menten constant (Km) at Y115F KSI (setting [8]) is 41.7 ± 2 µM; at Y30F/Y55F/Y115F KSI (setting [8]), 77.3 ± 5.6 µM. For the same compound, the kcat entry on Y115F KSI (setting [8]) is “(14.5 ± 0.4) × 10^3 s^−1”; at Y30F/Y55F/Y115F KSI (setting [8]) it was “(12.2 ± 0.2) × 10^3 s^−1”. Also, the “factor of decrease in kcat relative to the wild-type KSI” value with Y30F KSI [3] was 1.2; in the data set on Y55F KSI [4] it was 6. Also, the “pKa of the C4 proton” value in [5] is given as 12.7.

On D38N KSI, `C[C@]12CC[C@@H]3c4ccc(O)cc4CC[C@H]3[C@@H]1CCC2=O` [estrone] came in with a Kd of 110 nM. In addition, in the data set on Y30F/Y55F/Y115F/D38N KSI [6], the “decrease in binding energy” value is 1.3 to 1.4 kcal/mol and the “factor by which affinity is lower than that of D38N KSI” value was 9.1–11.

As for `C[C@]12CCc3c(ccc4cc(O)ccc34)[C@@H]1CCC2=O` [equilenin], the Kd on D38N KSI is 31 nM; at Y30F/D38N KSI it was 70 nM; on Y55F/D38N KSI, 80 nM; at Y115F/D38N KSI, 70 nM; at Y30F/Y55F/D38N KSI, 250 nM; on Y30F/Y55F/Y115F/D38N KSI [7], 340 nM. Moreover, the “decrease in binding energy” value in the data set on Y30F/Y55F/Y115F/D38N KSI [6] lay within 1.3 to 1.4 kcal/mol. Moreover, the “factor by which affinity is lower than that of D38N KSI” value in the data set on Y30F/Y55F/Y115F/D38N KSI [6] is reported as 9.1–11.

The term Km denotes the substrate concentration at which the rate is half of its maximum. Broadly, the Kd is the equilibrium constant for the complex coming apart. The low end stands for higher affinity, the high end for lower affinity.
